Measured values: the EternaBench riboswitch data

Tested on: MS2 coat protein
Assay: apparent Kd, MS2 coat protein; higher = weaker binding; RNA-MaP array
How it was run: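 In Tris-HCl pH 7.5 buffer with KCl, MgCl2, BSA, DTT, tRNA and Tween20, with or without input ligand, fluorescently labeled MS2 coat protein at 1.5 nM to 3 μM was incubated at room temperature with designed RNAs. The RNAs had been transcribed on an Illumina sequencing chip from sequenced DNA templates, and incubation ran 0.8–1.5 h at the lowest to 10–20 min at the highest concentrations. Apparent Kd is the median of binding-curve fits for individual clusters. Designs measured on fewer than 10 clusters were excluded.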

[1] = designed as: OFF switch for flavin mononucleotide, no ligand
[2] = ligand present: flavin mononucleotide, designed as: OFF switch for flavin mononucleotide
[3] = designed as: ON switch for flavin mononucleotide, no ligand
[4] = ligand present: flavin mononucleotide, designed as: ON switch for flavin mononucleotide
[5] = designed as: ON switch for tryptophan, no ligand
[6] = ligand present: tryptophan, designed as: ON switch for tryptophan

| Sequence | apparent Kd [1] | apparent Kd [2] | apparent Kd [3] | apparent Kd [4] | also measured |
| --- | --- | --- | --- | --- | --- |
| UCAGCUAGACAGGAUAUAGAGAAUCAAGAACAGCUAGAAGGGUCAACAUGAGGAUCACCCAUGUGGUGGUACUG | 477 nM | 445 nM | – | – | – |
| UACUUCACGAUACAGGAUAUACGUAAGUUCACAUGAGGAUCACCCAUGUUAGCACACCAACUCAUGUAGAAGGGUAUCCCUAUAUA | – | – | 30.4 nM | 13.1 nM | – |
| GCUCGUUGCAUGGAUACCAGUUGAUAGGCCGCCUCCGGAUACAUGAGGAUCACCCAUGUCAACCCUUGGCAGCCACCCAAUAGGG | – | – | – | – | apparent Kd (designed as: OFF switch for theophylline, no ligand): 9.36 nM; apparent Kd (ligand present: theophylline, designed as: OFF switch for theophylline): 18.1 nM |
| AAUCCAAGAAAUGAUACCAGUCCCACUCAGGACAUGAGGAUCACCCAUGUAAUACAGGGAGACCCUUGGCAGCAUCGAAUAAACA | – | – | – | – | apparent Kd (designed as: ON switch for theophylline, no ligand): 432 nM; apparent Kd (ligand present: theophylline, designed as: ON switch for theophylline): 82.7 nM |
| UUUACAUGAGGAUCACCCAUGUUCCCUUGUGACACGUUUUUCAGAAGGACAGGCAUAAUUUGGAUGUAGGAUAUGAAUUAGUGC | 24.9 nM | 21.9 nM | – | – | – |
| CGCCCAGUUACGGCCGCCACUUCGAUGGCAAAUGUCGAGCCUCCACAUGAGGAUCACCCAUGUCGAAGGACCGGGUACUGCUUGC | – | – | – | – | apparent Kd [5]: 31.9 nM; apparent Kd [6]: 110 nM |
| CACGCCAGAUCUCAGGAUAUCCCACAUCAAACAUGAGGAUCACCCAUGUGACAUAUAUAGAACAUGGAGAAGGGAGCACAUGCGGC | – | – | 209 nM | 113 nM | – |
| GGAAUGUAAGGAUAUACCCGUAAGGUAGGGAUCGCAUCGGCGUAGAAGGUACAUGAGGAUCACCCAUGUUCAGC | 7.78 nM | 7.97 nM | – | – | – |
| AAUAGUUCUGGAGGAUAUUGUACAUGAGGAUCACCCAUGUUAUCUACUGCUAUGGUUGACCUGCGCAAGAAGGCCACGUUCCUG | 12.6 nM | 20.5 nM | – | – | – |
| CUCUAUCAGCAAGGAUAUGGGAGGUGUCGAGUUCCAGAAGGUGCACAUGAGACAUGAGGAUCACCCAUGUUGUGUAGUCCUCGA | 10.8 nM | 26.5 nM | – | – | – |
| CAUUAAACAGCAGGAUAUACUAGUGUGAUACUGGUAGAAGGGCUCCUCACCCACAUGAGGAUCACCCAUGUGACAUCUACCUUA | – | – | 314 nM | 146 nM | – |
| ACCAACCACACCCUUCACUGUUUUCGCCGCCGAGGACCGGUACGGCCGCCACUCGUACAAAGACAUGAGGAUCACCCAUGUGCCU | – | – | – | – | apparent Kd (designed as: OFF switch for tryptophan, no ligand): 14.5 nM; apparent Kd (ligand present: tryptophan, designed as: OFF switch for tryptophan): 21.4 nM |
| CACAACGGUAGUUAGGAUAUCCAUAUGCGUACAUGAGGAUCACCCAUGUAAUUACAGAAAUGAUAGGAGAAGGAACGCAUCCGAAA | – | – | 33.3 nM | 21 nM | – |
| ACUCGAUUACACAACCCGACAUGAGGAUCACCCAUGUAUCCGAGAAGGGCUAAUAUAUUCAGGAAGCAGGAUAUCGAAUCAAUA | – | – | 87.5 nM | 50.5 nM | – |
| AUCACAUGAGGAUCACCCAUGUUAGGUAGAUGCAGUAAAGUCUAGGAUAUAAGCUUGUGAAGUAGUUAGAAGGAGACACAUGAG | 22.9 nM | 18.3 nM | – | – | – |
| AUUGAGACCUAGAAGGCGAAAACAUGAGGAUCACCCAUGUAGAUAACACCUACAUGAGCGAAAUACGAGGAUAUAGGAAAACUC | 356 nM | 351 nM | – | – | – |
| AGGAACGUAGAGAAGGGAUCAAUUCGGUACAUGAGGAUCACCCAUGUGAUGGCCAAACUUCGAAAUCAGGAUAUCUCAUAAUAC | – | – | 18.4 nM | 14.2 nM | – |
| AACUAACAUAGUUAACAACAUGAGGAUCACCCAUGUCGCAUGUAGGAUAUGGUAGAGGACACAACCCAGAAGGACAUAACAUAA | – | – | 41.9 nM | 22.9 nM | – |
| AUUCAUCUCUAGAAGGGACUGCACAAAACACAGAAUUCUUACAUGAGGAUCACCCAUGUUGUGGGUCAGGAUAUAGGCAGGCCA | – | – | 25.3 nM | 20.1 nM | – |
| GGUCCGACAACAGGAUAUGUCAUACGCUAAUGAACAGAAGGGUUACAUGAGGAUCACCCAUGUGCUUACACAUGCUCCGGAGCA | – | – | 10.8 nM | 17.1 nM | – |
| AAUCAUAAUAAAGGAUAUACAACACAACAGGUGGUAGAAGGAUAUGGAGAUGGAACACACAUGAGGAUCACCCAUGUAAAUAGC | – | – | 13 nM | 9.95 nM | – |
| CUAGGUCAGCUAGGAUAUACUUCUUGCAUGGAUGUAGAAGGAGCGAUAAGAUCUACAUGAGGAUCACCCAUGUUACUUAGGGUG | 290 nM | 131 nM | – | – | – |
| UAGGUACAUGAGGAUCACCCAUGUCCUAUUACUACAGGAUAUAGCGUGCCUAGAUGGGUGCUAGAAGGGUAGAUCU | – | – | 20.7 nM | 9.13 nM | – |
| AUCAGUCUAGAAGGAUAUCAGCCCGAAGCCGAGUGAGAAGGUCUAGACAUGAGGAUCACCCAUGUCACAGCAACUAUCAAGAAC | 9.74 nM | 19.1 nM | – | – | – |
| UCAUACAUGAGGAUCACCCAUGUUCGUGGGCGAGGACCGGUACGGCCGCCACUCGUACUAACGGUUUCUUAAACUUCCUUUCGAG | – | – | – | – | apparent Kd [5]: 25.6 nM; apparent Kd [6]: 17.2 nM |
